Calls of active or inactive are those of the source. No cut-off for these calls is given here.
Experiments:
[1] = Antitumor activity against human MDA231 cells after 24 to 48 hrs by MTT assay; assay type: functional, cell-based; details: MDA-MB-231
How it was run: (§1)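 MTT read-out. Cells grown at 37 °C in DMEM with 10 mM glucose, 10% fetal calf serum, penicillin/streptomycin and 2 mmol/L glutamine. Seeded at 10^5 cells per well and left 24 h to attach, then compound added over a range of concentrations and cells grown 24 or 48 h. MTT at 1 mg/mL for 2 h at 37 °C in the dark, formazan dissolved in DMSO, OD read at 550 nm. Values are % of vehicle control (0.5% DMSO); IC50 by linear and polynomial regression; triplicate.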

SW-620 = test: Antitumor activity against human SW620 cells after 24 to 48 hrs by MTT assay; assay type: functional, cell-based; how it was run: as §1
U-937 = test: Antitumor activity against human U937 cells after 24 to 48 hrs by MTT assay; assay type: functional, cell-based; how it was run: as §1
MCF7 [2] = test: Cytotoxicity against human MCF7 cells; assay type: functional, cell-based; how it was run: as §1
MDA-MB-435 = test: Antitumor activity against human MDA-MB-435 cells after 24 to 48 hrs by MTT assay; assay type: functional, cell-based
How it was run: as §1, with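 “nm.” for “nm. Values are % of vehicle control (0.5% DMSO); IC50 by linear and polynomial regression; triplicate.”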

SK-MEL-28 = test: Antitumor activity against human SK-MEL-28 cells after 24 to 48 hrs by MTT assay; assay type: functional, cell-based; how it was run: as §1
[3] = Antitumor activity against human IGROV cells after 24 to 48 hrs by MTT assay; assay type: functional, cell-based
How it was run: as §1, with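 “nm.” for “nm. Values are % of vehicle control (0.5% DMSO); IC50 by linear and polynomial regression; triplicate.”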

SF-295 = test: Antitumor activity against human SF295 cells after 24 to 48 hrs by MTT assay; assay type: functional, cell-based; how it was run: as §1
SNB-19 = test: Antitumor activity against human SNB19 cells after 24 to 48 hrs by MTT assay; assay type: functional, cell-based; how it was run: as §1
COLO 205 = test: Antitumor activity against human COLO205 cells after 24 to 48 hrs by MTT assay; assay type: functional, cell-based; how it was run: as §1
HT-29 = test: Antitumor activity against human HT-29 cells after 24 to 48 hrs by MTT assay; assay type: functional, cell-based; how it was run: as §1
Caco-2 [4] = test: Antitumor activity against human undifferentiated Caco2 cells after 24 to 48 hrs by MTT assay; assay type: functional, cell-based; how it was run: as §1
Caco-2 [5] = test: Antitumor activity against human differentiated Caco2 cells after 24 to 48 hrs by MTT assay; assay type: cell-based; how it was run: as §1
Caco-2 [6] = test: Selectivity index, ratio IC50 for undifferentiated human Caco2 cells to IC50 for differentiated human Caco2 cells; assay type: functional
How it was run: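 Ratio of MTT IC50 in undifferentiated to differentiated Caco-2 cells. MTT conditions: 24 or 48 h exposure, formazan dissolved in DMSO, read at 550 nm, IC50 by regression, triplicate.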

MCF7 [7] = test: Drug uptake in human MCF7 cells assessed as nuclear localization at 50 nM after 30 mins by confocal microscopic analysis; assay type: ADME, cell-based; details: mcf7, 0.5 h, 0.05 µM
How it was run: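 Imaging in MCF-7 cells by confocal microscopy with 50 nM labeled compound. Cells fixed in paraformaldehyde for 30 min at 4 °C, permeabilized with Triton X-100 for 30 min at 4 °C, and nuclei stained with Hoechst 33342. Images taken with a 63× oil objective.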

Homo sapiens [8] = species: Homo sapiens; test: Inhibition of human topoisomerase 2-mediated relaxation of supercoiled pBR322 DNA relaxation after 6 mins by agarose gel electrophoresis
Nucleic Acid [9] = test: Binding affinity to poly(dG-dC).poly(dG-dC) DNA assessed as compound/DNA complex formation at 1 mM by STD NMR spectrophotometric analysis; assay type: nucleic-acid assay
How it was run: (§2)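 Ligand at 1.0 mM with poly(dG-dC)·poly(dG-dC) at 50 μM (as phosphate groups), a 20:1 ligand excess, in H2O/D2O 9:1 with 100 mM phosphate-buffered saline, pH 7.1. Water suppressed by DPFGSE. STD effects taken relative to a reference spectrum with off-resonance saturation at δ −16 ppm, 2 s saturation, typically 512 scans. WaterLOGSY spectra recorded with and without DNA.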

Nucleic Acid [10] = test: Binding affinity to poly(dG-dC).poly(dG-dC) DNA assessed as compound/DNA complex formation at 1 mM by WaterLOGSY NMR spectrophotometric analysis; assay type: nucleic-acid assay; how it was run: as §2
Nucleic Acid [11] = test: Binding affinity to DNA assessed as binding mode index by measuring aliphatic signals by DF-STD spectrophotometric analysis; assay type: nucleic-acid assay
How it was run: (§3)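 DF-STD NMR on poly(dG-dC)·poly(dG-dC) in H2O/D2O 9:1 with 100 mM phosphate-buffered saline, pH 7.1. Ligand 1.0 mM; DNA 50 μM as phosphate (20:1 ligand excess). Saturation is centred on the aromatic or low-field aliphatic region for 2 s, with a reference off-resonance at δ −16 ppm and 512 scans. The binding mode index is the relative response of ligand protons to base versus sugar/backbone saturation.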

Nucleic Acid [12] = test: Binding affinity to DNA assessed as binding mode index by measuring aromatic signals by DF-STD spectrophotometric analysis; assay type: nucleic-acid assay; how it was run: as §3
Caco-2 [13] = test: Cell cycle arrest in human Caco2 cells assessed as accumulation at G1 phase at 1 uM after 48 hrs by propidium iodide staining based flow cytometric analysis (reference value: 42%); assay type: functional
Caco-2 [14] = test: Cell cycle arrest in human Caco2 cells assessed as accumulation at G2/M phase at 1 uM after 48 hrs by propidium iodide staining based flow cytometric analysis (reference value: 21%); assay type: functional
Caco-2 [15] = test: Cell cycle arrest in human Caco2 cells assessed as accumulation at S phase at 1 uM after 48 hrs by propidium iodide staining based flow cytometric analysis (reference value: 36%); assay type: functional
Caco-2 [16] = test: Induction of cyclin A expression in human Caco2 cells at 1 uM after 48 hrs by Western blot analysis; assay type: functional
How it was run: (§4)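 Caco-2 cells treated for 48 h (1 or 5 μM for Hsp27; 1 μM for cyclin A). Lysed in ice-cold 50 mM Tris, 150 mM NaCl, 10 mM EDTA, 1% Triton with protease inhibitors. Equal protein run on 8–12% SDS-PAGE and transferred to nitrocellulose. Primary antibody overnight in TBS/Tween/1% milk, then HRP secondary; bands detected by ECL.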

Caco-2 [17] = test: […] of cell differentiation in human Caco2 cells assessed as increase in ALP activity at 10 uM after 48 hrs; assay type: functional; set-up: scale not given: the % may be the effect or the level left
How it was run: (§5)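 Caco-2 cells cultured 48 h with 0, 1, 5 or 10 μM compound. Attached and floating cells washed and lysed in 0.25% sodium deoxycholate. ALP activity measured with a diagnostic ALP reagent and protein by Bradford microassay. Activity expressed as units per mg protein, as a differentiation marker.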

Caco-2 [18] = test: Increase in Hsp27 protein expression in human Caco2 cells at 1 uM after 48 hrs by Western blot analysis; assay type: functional, cell-based; how it was run: as §4
Caco-2 [19] = test: Increase in Hsp27 protein expression in human Caco2 cells at 5 uM after 48 hrs by Western blot analysis; assay type: functional, cell-based; how it was run: as §4
[20] = Cardiotoxicity in rat H9c2 cells assessed as cell viability at 1 uM up to 120 hrs by MTT assay; assay type: toxicity, cell-based; details: read-out: Activity
How it was run: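 Rat H9C2 cardiomyoblasts, passages 4–10, grown at 37 °C in DMEM with FBS, glutamine and penicillin/streptomycin. Plated at 2000 cells/well in quadruplicate and given compound at 1 μM for the indicated times. MTT reagent added for 2 h in the incubator, then absorbance read at 570 nm. Data are mean ± SD.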

Caco-2 [21] = test: […] of cell differentiation in human Caco2 cells assessed as increase in ALP activity at 1 uM after 48 hrs; assay type: functional; set-up: scale not given: the % may be the effect or the level left; how it was run: as §5
Caco-2 [22] = test: […] of cell differentiation in human Caco2 cells assessed as increase in ALP activity at 5 uM after 48 hrs; assay type: functional; set-up: scale not given: the % may be the effect or the level left; how it was run: as §5
Caco-2 [23] = test: Increase in Hsp27 protein expression in human Caco2 cells after 48 hrs by Western blot analysis; assay type: functional, cell-based; how it was run: as §4
Homo sapiens [24] = species: Homo sapiens; test: Inhibition of human topoisomerase 2-mediated relaxation of supercoiled pBR322 DNA relaxation at 5 uM after 6 mins by agarose gel electrophoresis
How it was run: (§6)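 Compound at 5 or 10 μM. Run 6 min at 37 °C and stopped with EDTA/SDS/glycerol dye. Products run on 1% agarose in 0.5× TBE at 4 V/cm for 1 h, stained with ethidium bromide, bands quantified.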

Homo sapiens [25] = species: Homo sapiens; test: Inhibition of human topoisomerase 2-mediated relaxation of supercoiled pBR322 DNA relaxation at 10 uM after 6 mins by agarose gel electrophoresis; how it was run: as §6

Row | SMILES | IC50 [1] [µM] | IC50 (SW-620) [µM] | IC50 (U-937) [µM] | Activity (Nucleic Acid [9]) | Activity (Nucleic Acid [10]) | Activity (Caco-2 [13]) [%] | Activity (Caco-2 [14]) [%] | Activity (Caco-2 [15]) [%] | Activity (Caco-2 [16]) | further results
1 | O=C(CS)Nc1csc2c1C(=O)c1ccccc1C2=O | 13.6 | 20.9 | 30.1 |  |  |  |  |  |  | 
2 | CCN(CC)CCC(=O)Nc1csc2c1C(=O)c1ccccc1C2=O.Cl | 2.5 | 1.5 | 1.1 | Active | Active | 29 | 28 | 41 | inactive | IC50 (MCF7 [2]): 0.5 µM; IC50 (MDA-MB-435): 0.5 µM; IC50 (SK-MEL-28): 0.6 µM; IC50 [3]: 2.5 µM; IC50 (SF-295): 0.6 µM; IC50 (SNB-19): 0.7 µM; IC50 (COLO 205): 0.9 µM; IC50 (HT-29): 0.8 µM; IC50 (Caco-2 [4]): 1 µM; IC50 (Caco-2 [5]): 4.1 µM; Ratio IC50 (Caco-2 [6]): 0.25; Drug uptake (MCF7 [7]): Active; inhibition (Homo sapiens [8]): Dose-dependent effect; Activity (Nucleic Acid [11]): 0.86; Activity (Nucleic Acid [12]): 1.35; Activity (Caco-2 [17]): >180%; Activity (Caco-2 [18]): Active; Activity (Caco-2 [19]): inactive; viability at 120 h, 1 µM [20]: 74%
3 | CN(C)CCNC(=O)Nc1csc2c1C(=O)c1ccccc1C2=O | 8.7 | 5.9 | 9.8 |  |  |  |  |  |  | 
4 | CN(C)CCNCCC(=O)Nc1csc2c1C(=O)c1ccccc1C2=O.Cl.Cl | 2 | 0.6 | 1.3 | Active | Active | 20 | 26 | 53 | 43% | IC50 (MCF7 [2]): 0.6 µM; IC50 (MDA-MB-435): 0.5 µM; IC50 (SK-MEL-28): 0.3 µM; IC50 [3]: 2 µM; IC50 (SF-295): 0.6 µM; IC50 (SNB-19): 0.9 µM; IC50 (COLO 205): 1.1 µM; IC50 (HT-29): 0.5 µM; IC50 (Caco-2 [4]): 0.8 µM; IC50 (Caco-2 [5]): 3.8 µM; Ratio IC50 (Caco-2 [6]): 0.21; Drug uptake (MCF7 [7]): Active; inhibition (Homo sapiens [8]): Dose-dependent effect; Activity (Nucleic Acid [11]): 0.9; Activity (Nucleic Acid [12]): 1.01; Activity (Caco-2 [21]): 35%; Activity (Caco-2 [22]): >180%; Activity (Caco-2 [23]): Dose-dependent effect; viability at 120 h, 1 µM [20]: 76%
5 | N[C@@H](Cc1ccccc1)C(=O)Nc1csc2c1C(=O)c1ccccc1C2=O.O=C(O)C(F)(F)F | > 40 | 30.5 | > 40 | inactive | inactive | 37 | 18 | 44 | inactive | inhibition (Homo sapiens [24]): inactive; inhibition (Homo sapiens [25]): inactive
6 | NCC(=O)Nc1csc2c1C(=O)c1ccccc1C2=O | 6.2 | 2.3 | 7 |  |  |  |  |  |  | 
7 | CN(C)CCNCC(=O)Nc1csc2c1C(=O)c1ccccc1C2=O | 4.9 | 2.1 | 4 |  |  |  |  |  |  | 
8 | O=C(CCN1CCOCC1)Nc1csc2c1C(=O)c1ccccc1C2=O | 10.1 | 20.1 | 7.2 |  |  |  |  |  |  | 
9 | C[C@H](N)C(=O)Nc1csc2c1C(=O)c1ccccc1C2=O | > 40 | 12.4 | 9.1 |  |  |  |  |  |  | 
10 | O=C(CO)Nc1csc2c1C(=O)c1ccccc1C2=O | 10.1 | 18.5 | 15.1 |  |  |  |  |  |  | 
